From ChEMBL document CHEMBL5046217, “Discovery of New Imidazo[2,1-b]thiazole Derivatives as Potent Pan-RAF Inhibitors with Promising In Vitro and In Vivo Anti-melanoma Activity” (J Med Chem, 2021)

What was measured:
[1] = molecular target: Serine/threonine-protein kinase B-raf (Homo sapiens, UniProt P15056); assay: Inhibition of human wild type BRAF using myelin basic protein as substrate in presence of [gamma-33P]ATP incubated for 40 mins by scintillation counting method
In short: (§1)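 Radiometric kinase assay run at Reaction Biology. Kinase (5−10 mU) in 25 mM Tris pH 7.5, 0.02 mM EGTA, 10 mM magnesium acetate with 0.66 mg/mL myelin basic protein and [γ-33P]ATP at 1 μM ATP. Reaction started with Mg-ATP and run 40 min at room temperature, then stopped with 3% phosphoric acid. Spotted on P30 filtermat, washed, scintillation counted.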

[2] = molecular target: Serine/threonine-protein kinase B-raf (Homo sapiens, UniProt P15056, V600E); assay: Inhibition of human BRAF V600E mutant using myelin basic protein as substrate in presence of [gamma-33P]ATP incubated for 40 mins by scintillation counting method; in short: as §1
[3] = molecular target: RAF proto-oncogene serine/threonine-protein kinase (Homo sapiens, UniProt P04049); assay: Inhibition of human wild type CRAF using myelin basic protein as substrate in presence of [gamma-33P]ATP incubated for 40 mins by scintillation counting method
[4] = test system: Panel melanoma (Carcinoma cell lines); assay: cells; conditions: Homo sapiens, 48 h, read-out: INH
[5] = molecular target: Serine/threonine-protein kinase/endoribonuclease IRE1 (Homo sapiens, UniProt O75460); assay: Inhibition of ERN1 (unknown origin) incubated for 1 hr by qPCR analysis
In short: (§2)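 Competition binding assay. Kinases were either T7-phage-tagged (grown in an E. coli BL21-derived host) or expressed in HEK-293 cells and DNA-tagged. […] Bound kinase was eluted with non-biotinylated ligand and quantified by qPCR.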

[6] = molecular target: Fibroblast growth factor receptor 1 (Homo sapiens, UniProt P11362); assay: Inhibition of FGFR1 (unknown origin) incubated for 1 hr by qPCR analysis
[7] = molecular target: T1, Receptor-type tyrosine-protein kinase FLT3 (Homo sapiens, UniProt P36888); assay: Inhibition of FLT3 (unknown origin) incubated for 1 hr by qPCR analysis; in short: as §2
T1 sequence (P36888 whole entry): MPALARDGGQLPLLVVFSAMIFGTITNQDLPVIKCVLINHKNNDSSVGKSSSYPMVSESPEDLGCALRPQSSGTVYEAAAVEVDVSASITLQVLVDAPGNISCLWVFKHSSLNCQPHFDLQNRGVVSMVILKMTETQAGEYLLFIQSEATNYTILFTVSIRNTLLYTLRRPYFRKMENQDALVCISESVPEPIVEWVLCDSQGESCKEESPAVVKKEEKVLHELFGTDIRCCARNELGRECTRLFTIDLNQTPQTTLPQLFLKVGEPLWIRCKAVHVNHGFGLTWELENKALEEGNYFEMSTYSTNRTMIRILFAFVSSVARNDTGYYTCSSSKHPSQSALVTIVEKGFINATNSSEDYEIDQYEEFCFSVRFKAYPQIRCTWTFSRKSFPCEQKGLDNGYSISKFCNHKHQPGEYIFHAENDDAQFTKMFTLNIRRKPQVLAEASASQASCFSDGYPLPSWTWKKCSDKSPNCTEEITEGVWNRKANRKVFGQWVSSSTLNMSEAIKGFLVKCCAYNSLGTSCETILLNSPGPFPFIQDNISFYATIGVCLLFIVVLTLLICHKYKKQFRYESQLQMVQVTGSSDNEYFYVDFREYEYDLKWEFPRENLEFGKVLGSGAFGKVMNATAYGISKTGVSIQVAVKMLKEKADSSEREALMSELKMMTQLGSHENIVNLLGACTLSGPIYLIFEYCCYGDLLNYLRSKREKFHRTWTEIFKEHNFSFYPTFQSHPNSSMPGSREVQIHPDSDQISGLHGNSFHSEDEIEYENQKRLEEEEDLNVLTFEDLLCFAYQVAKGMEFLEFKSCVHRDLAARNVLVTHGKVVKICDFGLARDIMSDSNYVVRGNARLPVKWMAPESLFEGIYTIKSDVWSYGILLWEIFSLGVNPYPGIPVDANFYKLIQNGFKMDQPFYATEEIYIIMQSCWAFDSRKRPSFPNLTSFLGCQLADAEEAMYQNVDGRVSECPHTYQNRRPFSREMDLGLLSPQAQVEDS

[8] = molecular target: Homeodomain-interacting protein kinase 1 (Homo sapiens, UniProt Q86Z02); assay: Inhibition of HIPK1 (unknown origin) incubated for 1 hr by qPCR analysis; in short: as §2
[9] = molecular target: Mitogen-activated protein kinase 8 (Homo sapiens, UniProt P45983); assay: Inhibition of MAPK8 (unknown origin) incubated for 1 hr by qPCR analysis; in short: as §2
[10] = molecular target: Mitogen-activated protein kinase 11 (Homo sapiens, UniProt Q15759); assay: Inhibition of MAPK11 (unknown origin) incubated for 1 hr by qPCR analysis; in short: as §2
[11] = molecular target: Mitogen-activated protein kinase 14 (Homo sapiens, UniProt Q16539); assay: Inhibition of MAPK14 (unknown origin) incubated for 1 hr by qPCR analysis; in short: as §2
[12] = molecular target: Mitogen-activated protein kinase kinase kinase 20 (Homo sapiens, UniProt Q9NYL2); assay: Inhibition of ZAK (unknown origin) incubated for 1 hr by qPCR analysis; in short: as §2

Chain of Serine/threonine-protein kinase B-raf (Homo sapiens, UniProt P15056) (P15056 whole entry): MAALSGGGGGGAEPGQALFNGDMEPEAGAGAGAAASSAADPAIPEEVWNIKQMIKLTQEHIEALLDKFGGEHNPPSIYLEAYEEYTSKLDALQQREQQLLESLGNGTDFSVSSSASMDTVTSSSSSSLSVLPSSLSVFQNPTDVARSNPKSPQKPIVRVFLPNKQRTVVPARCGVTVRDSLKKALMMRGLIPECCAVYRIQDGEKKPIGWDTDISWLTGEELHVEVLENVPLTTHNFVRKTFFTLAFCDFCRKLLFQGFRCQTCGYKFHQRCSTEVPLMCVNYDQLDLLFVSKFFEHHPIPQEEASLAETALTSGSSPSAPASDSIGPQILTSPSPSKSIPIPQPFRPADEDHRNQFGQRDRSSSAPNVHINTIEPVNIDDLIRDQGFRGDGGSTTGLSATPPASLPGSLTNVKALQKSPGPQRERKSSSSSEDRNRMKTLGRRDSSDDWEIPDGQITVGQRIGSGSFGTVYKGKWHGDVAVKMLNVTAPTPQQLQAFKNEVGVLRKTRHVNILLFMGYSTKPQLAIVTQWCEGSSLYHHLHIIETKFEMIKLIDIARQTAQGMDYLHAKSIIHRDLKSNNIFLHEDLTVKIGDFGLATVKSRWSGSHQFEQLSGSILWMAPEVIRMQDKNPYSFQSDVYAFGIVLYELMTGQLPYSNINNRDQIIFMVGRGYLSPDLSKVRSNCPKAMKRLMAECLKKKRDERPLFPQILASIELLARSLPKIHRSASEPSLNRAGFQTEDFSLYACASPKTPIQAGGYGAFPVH
Chain of Serine/threonine-protein kinase B-raf (Homo sapiens, UniProt P15056, V600E) (P15056 2-766 V600E limits assumed): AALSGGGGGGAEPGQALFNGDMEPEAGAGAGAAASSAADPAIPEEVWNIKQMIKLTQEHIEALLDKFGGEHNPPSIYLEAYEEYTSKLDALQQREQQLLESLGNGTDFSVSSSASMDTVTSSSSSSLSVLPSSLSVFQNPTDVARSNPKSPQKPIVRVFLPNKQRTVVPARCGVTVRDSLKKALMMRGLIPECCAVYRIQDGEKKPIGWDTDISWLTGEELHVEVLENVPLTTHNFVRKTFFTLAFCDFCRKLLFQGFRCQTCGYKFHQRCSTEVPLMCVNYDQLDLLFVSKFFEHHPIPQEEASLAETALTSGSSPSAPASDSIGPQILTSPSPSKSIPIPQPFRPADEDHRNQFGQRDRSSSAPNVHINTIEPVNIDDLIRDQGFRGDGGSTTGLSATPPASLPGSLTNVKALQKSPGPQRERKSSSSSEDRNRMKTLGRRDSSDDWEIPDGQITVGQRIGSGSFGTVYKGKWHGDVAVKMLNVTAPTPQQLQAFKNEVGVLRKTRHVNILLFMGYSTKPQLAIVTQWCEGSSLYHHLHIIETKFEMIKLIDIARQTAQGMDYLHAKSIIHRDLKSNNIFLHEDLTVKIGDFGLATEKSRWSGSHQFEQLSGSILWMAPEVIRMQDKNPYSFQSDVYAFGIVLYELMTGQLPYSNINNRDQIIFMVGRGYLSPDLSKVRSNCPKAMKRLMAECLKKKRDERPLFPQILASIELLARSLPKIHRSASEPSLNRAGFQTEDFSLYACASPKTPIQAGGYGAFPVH
Chain of RAF proto-oncogene serine/threonine-protein kinase (P04049 whole entry): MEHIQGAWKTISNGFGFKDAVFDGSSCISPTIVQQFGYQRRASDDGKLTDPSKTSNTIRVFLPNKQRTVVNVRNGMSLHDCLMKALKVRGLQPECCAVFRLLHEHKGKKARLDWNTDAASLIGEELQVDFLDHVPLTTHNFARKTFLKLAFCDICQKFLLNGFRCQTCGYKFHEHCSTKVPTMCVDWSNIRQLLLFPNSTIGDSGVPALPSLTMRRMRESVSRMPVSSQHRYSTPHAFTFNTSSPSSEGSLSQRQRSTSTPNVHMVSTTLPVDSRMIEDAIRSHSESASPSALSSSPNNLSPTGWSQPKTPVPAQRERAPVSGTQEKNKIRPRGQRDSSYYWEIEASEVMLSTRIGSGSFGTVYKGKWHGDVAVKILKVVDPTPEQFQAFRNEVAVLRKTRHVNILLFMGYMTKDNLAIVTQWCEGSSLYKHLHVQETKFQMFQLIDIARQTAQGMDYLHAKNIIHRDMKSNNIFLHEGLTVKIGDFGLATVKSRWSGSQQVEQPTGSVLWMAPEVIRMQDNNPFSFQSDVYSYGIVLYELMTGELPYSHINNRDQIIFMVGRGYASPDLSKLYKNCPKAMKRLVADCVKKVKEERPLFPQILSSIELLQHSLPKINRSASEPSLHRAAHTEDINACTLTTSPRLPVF
Chain of Mitogen-activated protein kinase 8 (P45983 whole entry): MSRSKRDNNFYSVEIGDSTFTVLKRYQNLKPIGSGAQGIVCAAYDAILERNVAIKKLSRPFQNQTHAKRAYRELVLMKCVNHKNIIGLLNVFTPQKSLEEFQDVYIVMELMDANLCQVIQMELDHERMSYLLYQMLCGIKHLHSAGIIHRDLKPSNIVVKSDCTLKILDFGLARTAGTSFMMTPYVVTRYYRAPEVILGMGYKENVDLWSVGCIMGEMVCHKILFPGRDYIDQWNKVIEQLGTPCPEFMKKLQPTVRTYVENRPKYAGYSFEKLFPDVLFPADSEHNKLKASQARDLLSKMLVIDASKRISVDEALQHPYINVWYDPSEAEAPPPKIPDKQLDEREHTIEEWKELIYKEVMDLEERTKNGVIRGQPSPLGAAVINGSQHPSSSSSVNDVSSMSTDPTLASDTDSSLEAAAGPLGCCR
Chain of Serine/threonine-protein kinase/endoribonuclease IRE1 (O75460 whole entry): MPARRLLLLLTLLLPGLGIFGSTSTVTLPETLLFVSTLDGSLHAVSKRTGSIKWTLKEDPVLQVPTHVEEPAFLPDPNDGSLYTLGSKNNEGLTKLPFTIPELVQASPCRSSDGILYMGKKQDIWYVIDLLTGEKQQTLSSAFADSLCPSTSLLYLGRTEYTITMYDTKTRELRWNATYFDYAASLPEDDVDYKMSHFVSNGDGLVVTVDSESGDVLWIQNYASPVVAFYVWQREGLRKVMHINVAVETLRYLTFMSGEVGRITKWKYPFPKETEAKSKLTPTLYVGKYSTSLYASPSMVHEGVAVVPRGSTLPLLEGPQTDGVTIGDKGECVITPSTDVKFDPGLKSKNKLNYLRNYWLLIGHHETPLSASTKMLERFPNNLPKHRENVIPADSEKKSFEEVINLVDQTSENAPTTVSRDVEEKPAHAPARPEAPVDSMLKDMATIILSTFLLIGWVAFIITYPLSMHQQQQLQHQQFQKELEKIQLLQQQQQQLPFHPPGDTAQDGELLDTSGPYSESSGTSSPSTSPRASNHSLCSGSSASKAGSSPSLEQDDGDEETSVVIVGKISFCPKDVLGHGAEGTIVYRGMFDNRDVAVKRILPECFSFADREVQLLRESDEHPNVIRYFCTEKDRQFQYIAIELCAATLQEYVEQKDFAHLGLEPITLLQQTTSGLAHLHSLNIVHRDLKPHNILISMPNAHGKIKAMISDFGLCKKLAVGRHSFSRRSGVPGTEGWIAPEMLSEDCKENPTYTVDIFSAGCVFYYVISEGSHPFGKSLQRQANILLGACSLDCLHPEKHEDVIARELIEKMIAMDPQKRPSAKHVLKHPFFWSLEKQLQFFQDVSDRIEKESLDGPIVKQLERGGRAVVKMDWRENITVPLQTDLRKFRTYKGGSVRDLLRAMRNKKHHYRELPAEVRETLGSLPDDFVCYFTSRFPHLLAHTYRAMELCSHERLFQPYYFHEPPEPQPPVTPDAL
Chain of Fibroblast growth factor receptor 1 (P11362 whole entry): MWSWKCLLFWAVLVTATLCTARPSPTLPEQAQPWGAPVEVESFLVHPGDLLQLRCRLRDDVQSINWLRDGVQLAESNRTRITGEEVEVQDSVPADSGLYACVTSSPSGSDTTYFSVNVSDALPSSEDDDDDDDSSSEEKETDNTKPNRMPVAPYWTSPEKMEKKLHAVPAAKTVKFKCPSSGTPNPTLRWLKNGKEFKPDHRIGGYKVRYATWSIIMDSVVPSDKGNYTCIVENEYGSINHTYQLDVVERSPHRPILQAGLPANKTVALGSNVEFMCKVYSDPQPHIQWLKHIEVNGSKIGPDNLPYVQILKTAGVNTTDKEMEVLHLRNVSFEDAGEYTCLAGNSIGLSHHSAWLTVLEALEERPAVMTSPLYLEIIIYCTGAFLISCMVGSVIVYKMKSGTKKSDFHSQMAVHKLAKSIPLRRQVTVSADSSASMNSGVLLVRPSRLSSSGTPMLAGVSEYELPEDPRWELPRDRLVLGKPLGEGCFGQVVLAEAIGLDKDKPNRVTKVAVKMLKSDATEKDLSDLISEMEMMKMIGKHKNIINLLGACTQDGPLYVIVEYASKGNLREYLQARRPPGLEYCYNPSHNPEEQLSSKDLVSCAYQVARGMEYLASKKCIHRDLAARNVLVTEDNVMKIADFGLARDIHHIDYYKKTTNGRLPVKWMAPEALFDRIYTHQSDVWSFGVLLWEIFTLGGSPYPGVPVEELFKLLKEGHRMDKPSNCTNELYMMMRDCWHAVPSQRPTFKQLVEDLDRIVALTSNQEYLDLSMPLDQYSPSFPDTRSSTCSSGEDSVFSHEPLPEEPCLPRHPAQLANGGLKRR
Chain of Mitogen-activated protein kinase 11 (Q15759 whole entry): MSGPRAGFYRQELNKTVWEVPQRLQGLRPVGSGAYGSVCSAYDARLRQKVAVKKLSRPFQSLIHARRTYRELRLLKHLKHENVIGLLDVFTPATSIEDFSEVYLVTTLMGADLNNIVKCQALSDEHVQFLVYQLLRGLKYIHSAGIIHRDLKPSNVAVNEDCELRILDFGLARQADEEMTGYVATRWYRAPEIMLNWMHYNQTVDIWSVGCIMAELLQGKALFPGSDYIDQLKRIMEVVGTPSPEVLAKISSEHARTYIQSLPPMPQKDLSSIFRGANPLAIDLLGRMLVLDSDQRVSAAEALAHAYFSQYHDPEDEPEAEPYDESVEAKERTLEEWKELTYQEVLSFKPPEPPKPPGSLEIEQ

SMILES | IC50 [1] [nM] | IC50 [2] [nM] | IC50 [3] [nM] | other results
Cc1ccc(S(=O)(=O)NCCNc2nccc(-c3c(-c4ccc(O)cc4)nc4sccn34)n2)cc1 | 11300 | 21300 | 16500 | –
O=S(=O)(NCCNc1nccc(-c2c(-c3ccccc3)nc3sccn23)n1)c1ccc(O)cc1 | 97 | 65 | 75 | –
COc1cccc(-c2nc3sccn3c2-c2ccnc(NCCCNS(=O)(=O)c3ccc(F)cc3)n2)c1 | 430 | 90.3 | 95.2 | inhibition at 10 µM [4]: 101%
O=S(=O)(NCCNc1nccc(-c2c(-c3cccc(O)c3)nc3sccn23)n1)c1ccccc1 | 35 | 19 | 21 | –
O=S(=O)(NCCCNc1nccc(-c2c(-c3ccccc3)nc3sccn23)n1)c1ccc(F)cc1 | 276 | 57.7 | 87.8 | inhibition at 10 µM [4]: 59.7%
O=S(=O)(NCCNc1nccc(-c2c(-c3ccccc3)nc3sccn23)n1)c1ccc(F)cc1 | 375 | 69.1 | 112 | –
Cc1ccc(S(=O)(=O)NCCCNc2nccc(-c3c(-c4ccccc4)nc4sccn34)n2)cc1 | 521 | 85.3 | 201 | –
COc1ccc(S(=O)(=O)NCCCNc2nccc(-c3c(-c4cccc(OC)c4)nc4sccn34)n2)cc1 | 589 | 156 | 164 | –
COc1cccc(-c2nc3sccn3c2-c2ccnc(NCCCNS(=O)(=O)c3ccc(C)cc3)n2)c1 | 894 | 168 | 209 | –
Cc1ccc(S(=O)(=O)NCCCNc2nccc(-c3c(-c4cccc(O)c4)nc4sccn34)n2)cc1 | 18 | 9 | 13 | –
Cc1ccc(S(=O)(=O)NCCNc2nccc(-c3c(-c4ccccc4)nc4sccn34)n2)cc1 | 623 | 89.3 | 251 | –
COc1ccc(S(=O)(=O)NCCNc2nccc(-c3c(-c4cccc(OC)c4)nc4sccn34)n2)cc1 | 745 | 160 | 151 | –
COc1ccc(-c2nc3sccn3c2-c2ccnc(NCCNS(=O)(=O)c3ccc(F)cc3)n2)cc1 | 9210 | 13200 | 32200 | –
COc1cccc(-c2nc3sccn3c2-c2ccnc(NCCNS(=O)(=O)c3ccc(C(F)(F)F)cc3)n2)c1 | – | – | 142 | IC50 [5]: > 20000 nM; IC50 [6]: 15600 nM; IC50 [7]: 2170 nM; IC50 [8]: 4580 nM; IC50 [9]: 420 nM; IC50 [10]: 120 nM; IC50 [11]: 98 nM; IC50 [12]: 8110 nM
COc1cccc(-c2nc3sccn3c2-c2ccnc(NCCNS(=O)(=O)c3ccc(F)cc3)n2)c1 | 522 | 115 | 100 | –
O=S1(=O)NCCCN1CCNc1nccc(-c2c(-c3cccc(O)c3)nc3sccn23)n1 | 9.56 | 5.21 | 7.21 | –
COc1cccc(-c2nc3sccn3c2-c2ccnc(NCCNS(=O)(=O)c3ccc(C)cc3)n2)c1 | 987 | 177 | 163 | –
CC(C)(C)OC(=O)N1CCCN(CCNc2nccc(-c3c(-c4cccc(O)c4)nc4sccn34)n2)S1(=O)=O | 11.2 | 9.57 | 9.98 | –
COc1cccc(-c2nc3sccn3c2-c2ccnc(NCCCNS(=O)(=O)c3cccc(F)c3)n2)c1 | 526 | 102 | 111 | IC50 [5]: 15600 nM; IC50 [6]: 11800 nM; IC50 [7]: 2980 nM; IC50 [8]: 3840 nM; IC50 [9]: 360 nM; IC50 [10]: 95 nM; IC50 [11]: 88 nM; IC50 [12]: 11300 nM
COc1ccc(-c2nc3sccn3c2-c2ccnc(NCCNS(=O)(=O)c3ccc(OC)cc3)n2)cc1 | 9890 | 26300 | 24300 | –
O=S(=O)(NCCCNc1nccc(-c2c(-c3cccc(O)c3)nc3sccn23)n1)c1ccccc1 | 29 | 20 | 23 | –
COc1cccc(-c2nc3sccn3c2-c2ccnc(NCCNS(=O)(=O)c3cccc(F)c3)n2)c1 | 561 | 112 | 106 | –
COc1ccc(-c2nc3sccn3c2-c2ccnc(NCCNS(=O)(=O)c3cccc4ccccc34)n2)cc1 | 20800 | > 35000 | 28900 | –
O=S(=O)(NCCNc1nccc(-c2c(-c3ccc(O)cc3)nc3sccn23)n1)c1ccc(O)cc1 | 9710 | 25100 | 19400 | –
Cc1ccc(S(=O)(=O)NCCNc2nccc(-c3c(-c4cccc(O)c4)nc4sccn34)n2)cc1 | 64 | 55 | 62 | –
CC1(C)CN(CCNc2nccc(-c3c(-c4cccc(O)c4)nc4sccn34)n2)S(=O)(=O)N1 | 10.3 | 6.35 | 4.26 | inhibition at 10 µM [4]: 79.7%
O=S1(=O)NCCN1CCNc1nccc(-c2c(-c3cccc(O)c3)nc3sccn23)n1 | 7.25 | 4.56 | 6.32 | –

Continued, in another order:

IC50 [1] [nM] | IC50 [2] [nM] | IC50 [3] [nM] | SMILES | other results
15.5 | 7.25 | 3.91 | O=S1(=O)N(CCNc2nccc(-c3c(-c4cccc(O)c4)nc4sccn34)n2)CCN1Cc1ccccc1 | –
18.1 | 9.96 | 7.22 | COc1cccc(-c2nc3sccn3c2-c2ccnc(NCCN3CCCNS3(=O)=O)n2)c1 | –
13.7 | 8.65 | 5.63 | COc1cccc(-c2nc3sccn3c2-c2ccnc(NCCN3CC(C)(C)NS3(=O)=O)n2)c1 | –
842 | 165 | 172 | COc1cccc(-c2nc3sccn3c2-c2ccnc(NCCCNS(=O)(=O)c3ccc4ccccc4c3)n2)c1 | –
6.12 | 1.51 | 2.52 | COc1cccc(-c2nc3sccn3c2-c2ccnc(NCCN3CCN(C)S3(=O)=O)n2)c1 | –
721 | 109 | 129 | COc1cccc(-c2nc3sccn3c2-c2ccnc(NCCCNS(=O)(=O)c3ccccc3)n2)c1 | –
299 | 66.1 | 98.3 | COc1ccc(S(=O)(=O)NCCCNc2nccc(-c3c(-c4ccccc4)nc4sccn34)n2)cc1 | –
23.3 | 12.6 | 11.2 | COc1cccc(-c2nc3sccn3c2-c2ccnc(NCCN3CCCN(C(=O)OC(C)(C)C)S3(=O)=O)n2)c1 | –
17.3 | 8.36 | 4.32 | COc1cccc(-c2nc3sccn3c2-c2ccnc(NCCN3CCN(Cc4ccccc4)S3(=O)=O)n2)c1 | –
8.26 | 2.62 | 2.33 | COc1cccc(-c2nc3sccn3c2-c2ccnc(NCCN3CCCN(C)S3(=O)=O)n2)c1 | –
20.3 | 10.5 | 5.61 | COc1cccc(-c2nc3sccn3c2-c2ccnc(NCCN3CCNS3(=O)=O)n2)c1 | –
941 | 120 | 220 | COc1cccc(-c2nc3sccn3c2-c2ccnc(NCCNS(=O)(=O)c3ccccc3)n2)c1 | –
